Reference: paper PMC8404201 (Journal of Medicinal Chemistry, 2021)
“Also recorded” adds a separate entry of the source.

Legend:
[1] = Pilot mouse pharmacokinetic study; assay type: in vivo, BALB/c mice; details: mice; for gross toxicity after single IV dose: single low-dose 10 mg/kg IV
[2] = Tolerability of repeated daily IP injection in mice; assay type: in vivo; details: 10 sequential daily IP injections, 10 mg/kg (34 in 100% DMSO)
Procedure, shortened: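 Mice got 10 sequential daily IP injections of test compound dissolved in 100% DMSO. They were monitored for clinical adverse signs.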

Row | SMILES | gross toxicity after single IV dose [1] | tolerability / adverse events after repeated daily IP injection [2] | apparent oral bioavailability (F) ([1]; PO vs IV, 10 mg/kg)
1 | CN(C)c1ccc2cc(-c3cc(Cl)cc(Cl)c3)c(N)nc2c1 [Compound 27, 3-[3,5-Dichlorophenyl]-N^7,N^7-dimethylquinoline-2,7-diamine] | no gross toxicity | not observed; also recorded: tolerable | –
2 | CN(C)c1ccc2cc(-c3cn(C)c4ccccc34)c(N)nc2c1 [Compound 34, 3-[3-(N-Methylindolyl)-N^7,N^7-dimethyl]-2,7-quinolinediamine] | no gross toxicity | toxic | < 20%
